Read-outs that look alike come from different tables or passages of the source.
Tests used:
[1] = tested on: MCF-7 (human breast adenocarcinoma) cells; test: Antiproliferative activity, LDH release assay, MCF-7; format: cell-based; settings: MCF7, 48 h, read-out: IC50 (μM) ± SD MCF-7
In short: (§1)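 Cells were kept in RPMI-1640 with 10% heat-inactivated FBS and penicillin/streptomycin at 37 °C in 5% CO2. They were seeded at 1 × 10^4 per well, grown 18 h, then exposed to graded concentrations for 48 h, with doxorubicin as positive control. LDH was read in supernatant and in Triton X-100 lysate by kinetic A340 over 1 min, using pH 7.5 phosphate with 4.6 mM pyruvate and 0.4 mg mL−1 NADH. % release = released/total. Three experiments in triplicate; IC50 by probit analysis.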

[2] = tested on: HCT-116 (human colorectal carcinoma) cells; test: Antiproliferative activity, LDH release assay, HCT-116; format: cell-based; settings: HCT-116, 48 h, read-out: IC50 (μM) ± SD HCT-116
In short: as §1

[3] = tested on: BJ-1 normal human skin fibroblast cells; test: Cytotoxicity on normal cells, LDH release assay, BJ-1; format: cell-based; settings: for IC50: Homo sapiens, Skin fibroblast, 48 h, read-out: IC50 (μM) ± SD BJ-1; for toxic activity on healthy cells BJ-1: BJ-1 normal cells, LDH assay
In short: as §1

[4] = biological target: epidermal growth factor receptor (EGFR) (Homo sapiens, UniProt P00533); test: EGFR kinase inhibition assay; format: biochemical
Sequence of epidermal growth factor receptor (EGFR) (P00533 25-1210): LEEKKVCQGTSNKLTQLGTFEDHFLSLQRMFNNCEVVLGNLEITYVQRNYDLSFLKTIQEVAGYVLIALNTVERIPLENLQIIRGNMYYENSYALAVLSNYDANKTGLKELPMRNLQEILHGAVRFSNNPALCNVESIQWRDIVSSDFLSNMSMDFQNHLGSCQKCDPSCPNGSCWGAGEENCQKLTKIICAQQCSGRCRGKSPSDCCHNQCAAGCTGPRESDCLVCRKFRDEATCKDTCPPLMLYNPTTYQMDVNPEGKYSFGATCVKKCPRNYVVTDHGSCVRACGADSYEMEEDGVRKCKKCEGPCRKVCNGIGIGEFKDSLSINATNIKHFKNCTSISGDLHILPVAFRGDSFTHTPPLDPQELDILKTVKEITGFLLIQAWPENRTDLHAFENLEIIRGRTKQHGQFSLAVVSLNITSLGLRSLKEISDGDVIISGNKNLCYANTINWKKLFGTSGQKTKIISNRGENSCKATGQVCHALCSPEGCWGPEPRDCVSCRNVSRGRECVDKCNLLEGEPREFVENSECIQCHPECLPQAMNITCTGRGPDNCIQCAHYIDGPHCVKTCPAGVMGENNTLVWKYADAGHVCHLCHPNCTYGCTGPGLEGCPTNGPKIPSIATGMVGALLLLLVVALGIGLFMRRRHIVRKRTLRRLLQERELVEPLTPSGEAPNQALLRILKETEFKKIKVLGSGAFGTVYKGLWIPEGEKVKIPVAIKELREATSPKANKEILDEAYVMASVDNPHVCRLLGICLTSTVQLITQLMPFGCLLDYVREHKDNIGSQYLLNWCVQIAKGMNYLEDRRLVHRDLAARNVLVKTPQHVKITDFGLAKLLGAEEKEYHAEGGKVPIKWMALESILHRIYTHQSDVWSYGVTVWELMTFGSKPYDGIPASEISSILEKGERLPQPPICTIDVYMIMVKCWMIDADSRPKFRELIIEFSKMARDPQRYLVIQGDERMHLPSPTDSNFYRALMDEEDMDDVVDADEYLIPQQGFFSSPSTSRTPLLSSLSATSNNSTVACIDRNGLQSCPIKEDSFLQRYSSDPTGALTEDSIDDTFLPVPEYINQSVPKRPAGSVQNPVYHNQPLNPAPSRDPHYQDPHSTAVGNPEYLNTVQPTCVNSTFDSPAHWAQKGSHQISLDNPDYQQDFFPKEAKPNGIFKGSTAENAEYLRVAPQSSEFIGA

[5] = biological target: histone deacetylase 1 (HDAC1) (Homo sapiens, UniProt Q13547); test: Fluorogenic HDAC1 inhibition assay; format: biochemical
Sequence of histone deacetylase 1 (HDAC1) (Q13547 whole entry): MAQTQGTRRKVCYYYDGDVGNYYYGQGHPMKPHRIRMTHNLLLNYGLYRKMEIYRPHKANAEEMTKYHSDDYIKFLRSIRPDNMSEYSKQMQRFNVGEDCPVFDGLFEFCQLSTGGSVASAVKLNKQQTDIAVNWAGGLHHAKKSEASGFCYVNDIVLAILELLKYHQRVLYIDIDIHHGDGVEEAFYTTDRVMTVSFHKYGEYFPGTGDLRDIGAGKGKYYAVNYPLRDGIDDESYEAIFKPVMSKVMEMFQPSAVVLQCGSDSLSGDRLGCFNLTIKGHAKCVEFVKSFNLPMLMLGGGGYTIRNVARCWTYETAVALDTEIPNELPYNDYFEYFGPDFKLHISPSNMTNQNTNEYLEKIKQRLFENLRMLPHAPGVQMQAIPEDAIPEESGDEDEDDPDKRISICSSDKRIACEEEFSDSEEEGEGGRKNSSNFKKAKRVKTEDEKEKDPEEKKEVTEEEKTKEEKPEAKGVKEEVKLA

[6] = biological target: ERK1 (extracellular signal-regulated kinase 1) (Homo sapiens, UniProt P27361); test: ERK1 kinase assay; format: biochemical
Sequence of ERK1 (extracellular signal-regulated kinase 1) (P27361 whole entry): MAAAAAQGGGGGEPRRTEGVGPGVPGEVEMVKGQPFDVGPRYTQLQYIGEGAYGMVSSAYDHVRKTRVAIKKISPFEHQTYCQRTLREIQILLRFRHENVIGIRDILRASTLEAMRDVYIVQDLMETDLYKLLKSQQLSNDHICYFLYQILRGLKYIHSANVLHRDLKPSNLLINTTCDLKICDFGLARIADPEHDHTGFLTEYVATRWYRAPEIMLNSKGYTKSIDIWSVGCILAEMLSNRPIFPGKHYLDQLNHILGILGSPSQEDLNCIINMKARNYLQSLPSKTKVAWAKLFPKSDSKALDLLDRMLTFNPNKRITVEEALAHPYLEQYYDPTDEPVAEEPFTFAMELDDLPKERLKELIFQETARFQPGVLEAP

MCF-7 cells [7] = test: Cell-cycle analysis by flow cytometry; format: cell-based, human; settings: MCF-7, 48 h; control 10.98%
MCF-7 cells [8] = test: Apoptosis assay, Annexin V-FITC/PI flow cytometry; format: cell-based, human; settings: MCF-7, 48 h
[9] = tested on: Ehrlich ascites carcinoma (EAC) cells; test: Ehrlich ascites carcinoma; format: in vivo, female BALB/c mice; settings: EAC-bearing mice; for total volume of collected ascitic fluid: i.p. 2 mg kg^−1 twice weekly × 2 weeks; for Avg. volume of ascitic fluid (mL) [packed cell volume] / Viable cell count (×10^6 cells per mL) / Cell-growth inhibition (%): i.p. 2 mg kg^−1 × 2 weeks; for Avg. volume of ascitic fluid (mL) [packed cell volume]: EAC control 10.5; for Viable cell count (×10^6 cells per mL): trypan blue, EAC control 33; for Cell-growth inhibition (%): vs EAC control viable cell count
In short: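 Female BALB/c mice (25 ± 3 g) received 1 × 10^6 EAC cells i.p. in 100 μL PBS (>95% trypan-blue viability). On day 3, mice were grouped (n = 8). Dosing was i.p.: test compound 2 mg kg−1 twice weekly × 2 weeks, DMSO vehicle, or doxorubicin 2 mg kg−1 once weekly. Endpoint: ascitic volume measured, fluid spun 1200×g for 10 min, viable cells counted by 0.4% trypan blue on a hemocytometer. Growth inhibition = (control − treated)/control × 100.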

[10] = tested on: Ehrlich solid carcinoma (ESC); test: Ehrlich solid carcinoma; format: in vivo, male BALB-c mice; settings: intratumoral 2 mg kg^−1, two doses weekly for two weeks

COc1ccc(N=Nc2sc(=NN=C(C)c3c(O)c4ccccc4oc3=O)[nH]c2C)cc1 [3a, 4-Hydroxy-3-(-1-((-5-(-(4-methoxyphenyl)diazenyl)-4-methylthiazol-2(3H)-ylidene) hydrazono)ethyl)-2H-chromen-2-one]
IC50 [1]: 3.1 ± 0.1 µM
IC50 [2]: 3.2 ± 0.1 µM
IC50 [3]: 24.8 ± 2.1 µM

COc1ccc(N=Nc2sc(=NN=C(C)c3c(O)c4ccccc4oc3=O)n(C)c2C)cc1 [3b, 4-Hydroxy-3-(-1-((-5-(-(4-methoxyphenyl)diazenyl)-3,4-dimethylthiazol-2(3H)-ylidene) hydrazono)ethyl)-2H-chromen-2-one]
IC50 [1]: 5 ± 0.2 µM
IC50 [2]: 2.6 ± 0.1 µM
IC50 [3]: 27 ± 2.2 µM

CCn1c(C)c(N=Nc2ccc(OC)cc2)sc1=NN=C(C)c1c(O)c2ccccc2oc1=O [3c, 3-(1-((-3-Ethyl-5-(-(4-methoxyphenyl)diazenyl)-4-methylthiazol-2(3H)-ylidene) hydrazono)ethyl)-4-hydroxy-2H-chromen-2-one]
IC50 [1]: 2.6 ± 0.1 µM
IC50 [2]: 3.1 ± 0.1 µM
IC50 [3]: 27 ± 2.1 µM

CC(=NN=c1[nH]c(C)c(N=Nc2ccc([N+](=O)[O-])cc2[N+](=O)[O-])s1)c1c(O)c2ccccc2oc1=O [3d, 3-(-1-((-5-(-(2,4-Dinitrophenyl)diazenyl)-4-methylthiazol-2(3H)-ylidene)hydrazono)ethyl)-4-hydroxy-2H-chromen-2-one]
IC50 [1]: 5.1 ± 0.2 µM
IC50 [2]: 2.8 ± 0.1 µM
IC50 [3]: 26.7 ± 2.3 µM

CCn1c(C)c(N=Nc2ccc([N+](=O)[O-])cc2[N+](=O)[O-])sc1=NN=C(C)c1c(O)c2ccccc2oc1=O [3f, 3-(-1-((-5-(-(2,4-Dinitrophenyl)diazenyl)-3-ethyl-4-methylthiazol-2(3H)-ylidene)hydrazono)ethyl)-4-hydroxy-2H-chromen-2-one]
IC50 [1]: 2.6 ± 0.1 µM
IC50 [2]: 2.9 ± 0.2 µM
IC50 [3]: 25.6 ± 2.5 µM

CC(=NN=c1[nH]c(C)c(N=Nc2ccc(F)cc2)s1)c1c(O)c2ccccc2oc1=O [3g, 3-(-1-((-5-(-(4-Fluorophenyl)diazenyl)-4-methylthiazol-2(3H)-ylidene)hydrazono)ethyl)-4-hydroxy-2H-chromen-2-one]
IC50 [1]: 2.9 ± 0.2 µM
IC50 [2]: 2.8 ± 0.2 µM
IC50 [3]: 30.6 ± 3.3 µM

CC(=NN=c1sc(N=Nc2ccc(F)cc2)c(C)n1C)c1c(O)c2ccccc2oc1=O [3h, 3-(-1-((-5-(-(4-Fluorophenyl)diazenyl)-3,4-dimethylthiazol-2(3H)-ylidene)hydrazono)ethyl)-4-hydroxy-2H-chromen-2-one]
IC50 [1]: 2.8 ± 0.2 µM
IC50 [2]: 3 ± 0.2 µM
IC50 [3]: 27.5 ± 2.5 µM

CCn1c(C)c(N=Nc2ccc(F)cc2)sc1=NN=C(C)c1c(O)c2ccccc2oc1=O [3i, 3-(-1-((-3-Ethyl-5-(-(4-fluorophenyl)diazenyl)-4-methylthiazol-2(3H)-ylidene)hydrazono)ethyl)-4-hydroxy-2H-chromen-2-one]
IC50 [1]: 3 ± 0.1 µM
IC50 [2]: 3.1 ± 0.2 µM
IC50 [3]: 34.3 ± 2.5 µM

CC(=NN=c1[nH]c(C)c(N=Nc2ccc(Cl)cc2)s1)c1c(O)c2ccccc2oc1=O [3j, 3-(-1-((-5-(-(4-Chlorophenyl)diazenyl)-4-methylthiazol-2(3H)-ylidene)hydrazono)ethyl)-4-hydroxy-2H-chromen-2-one]
IC50 [1]: 3.1 ± 0.2 µM
IC50 [2]: 12.7 ± 1.2 µM
IC50 [3]: 27 ± 2.3 µM

CC(=NN=c1sc(N=Nc2ccc(Cl)cc2)c(C)n1C)c1c(O)c2ccccc2oc1=O [3k, 3-(-1-((-5-(-(4-Chlorophenyl)diazenyl)-3,4-dimethylthiazol-2(3H)-ylidene)hydrazono)ethyl)-4-hydroxy-2H-chromen-2-one]
IC50 [1]: 5.4 ± 0.3 µM
IC50 [2]: 11.6 ± 1.1 µM
IC50 [3]: 25.8 ± 2.1 µM

CCn1c(C)c(N=Nc2ccc(Cl)cc2)sc1=NN=C(C)c1c(O)c2ccccc2oc1=O [3l, 3-(-1-((-5-(-(4-Chlorophenyl)diazenyl)-3-ethyl-4-methylthiazol-2(3H)-ylidene)hydrazono)ethyl)-4-hydroxy-2H-chromen-2-one]
IC50 [1]: 4.8 ± 0.3 µM
IC50 [2]: 2.8 ± 0.1 µM
IC50 [3]: 26.2 ± 2.4 µM

CC(=NN=c1[nH]c(C)c(N=Nc2ccc(Br)cc2)s1)c1c(O)c2ccccc2oc1=O [3m, 3-(-1-((-5-(-(4-Bromophenyl)diazenyl)-4-methylthiazol-2(3H)-ylidene)hydrazono)ethyl)-4-hydroxy-2H-chromen-2-one]
IC50 [1]: 12.7 ± 1.1 µM
IC50 [2]: 33.8 ± 3.1 µM
toxic activity on healthy cells BJ-1 [3]: non-significant toxic activities
IC50 [3]: > 500 µM
IC50 [4]: 0.08 ± 0.003 µM
IC50 [5]: 1.01 ± 0.034 µM
IC50 [6]: 0.339 ± 0.013 µM
cells in the G2/M phase (MCF-7 cells [7]): 29.71%
late apoptosis (MCF-7 cells [8]; control 0.14%): 5.57%
early apoptosis (MCF-7 cells [8]; control 0.61%): 14.67%
necrosis (MCF-7 cells [8]; control 2.16%): 3.51%
total volume of collected ascitic fluid [9]: significant reduction
Avg. volume of ascitic fluid (mL) [packed cell volume] [9]: 6 mL
Viable cell count (×10^6 cells per mL) [9]: 13 ×10^6 cells per mL
Cell-growth inhibition (%) [9]: 60.61%
tumor volume of Ehrlich solid carcinoma [10]: reduced to a level comparable to that of the doxorubicin group

CC(=NN=c1sc(N=Nc2ccc(Br)cc2)c(C)n1C)c1c(O)c2ccccc2oc1=O [3n, 3-(-1-((-5-(-(4-Bromophenyl)diazenyl)-3,4-dimethylthiazol-2(3H)-ylidene)hydrazono)ethyl)-4-hydroxy-2H-chromen-2-one]
IC50 [1]: 12.3 ± 1.2 µM
IC50 [2]: 31.8 ± 3.3 µM
toxic activity on healthy cells BJ-1 [3]: non-significant toxic activities
IC50 [3]: > 500 µM
IC50 [4]: 0.35 ± 0.011 µM
IC50 [5]: 3.88 ± 0.131 µM
total volume of collected ascitic fluid [9]: significant reduction
Avg. volume of ascitic fluid (mL) [packed cell volume] [9]: 8 mL
Viable cell count (×10^6 cells per mL) [9]: 22 ×10^6 cells per mL
Cell-growth inhibition (%) [9]: 33.33%
tumor volume of Ehrlich solid carcinoma [10]: more significant in the group administered with compound 3m than in the group administered with compound 3n

CCn1c(C)c(N=Nc2ccc(Br)cc2)sc1=NN=C(C)c1c(O)c2ccccc2oc1=O [3o, 3-(-1-((-5-(-(4-Bromophenyl)diazenyl)-3-ethyl-4-methylthiazol-2(3H)-ylidene)hydrazono)ethyl)-4-hydroxy-2H-chromen-2-one]
IC50 [1]: 22.9 ± 2.3 µM
IC50 [2]: 29.8 ± 2.5 µM
toxic activity on healthy cells BJ-1 [3]: non-significant toxic activities
IC50 [3]: > 500 µM

COc1cccc2c1C(=O)c1c(O)c3c(c(O)c1C2=O)C[C@@](O)(C(=O)CO)C[C@@H]3O[C@H]1C[C@H](N)[C@H](O)[C@H](C)O1 [Doxorubicin, reference compound]
IC50 [1]: 5.6 ± 0.3 µM
IC50 [2]: 6.5 ± 0.5 µM
IC50 [3]: 32.1 ± 3.1 µM
Avg. volume of ascitic fluid (mL) [packed cell volume] [9]: 4 mL
Viable cell count (×10^6 cells per mL) [9]: 9 ×10^6 cells per mL
Cell-growth inhibition (%) [9]: 72.72%

Cc1cc(Nc2ncc3c(n2)N(C)C(=O)N(c2cc(NC(=O)c4cccc(C(F)(F)F)c4)ccc2C)C3)n(C)n1 [pluripotin, reference compound]
IC50 ([6]; read-out: ERK inhibition IC50): 0.171 ± 0.006 µM

From PMC12423761 (RSC Advances, 2025)
